TRPC6 inh: mouse TRPC6 channel inhibition; B-score at 10 µM; hit rate 1.1% among 310,000; Q61143; HEK293-TRPC6, membrane potential dye, ACh-evoked depolarization; active compounds read low; AID 2553;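 active = B-score under library mean minus 3 SD, initial fluorescence not abnormally high, positive integrated signal ratio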;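 note: B-score derived from integrated fluorescence ratio over the kinetic read; more negative B-score means stronger inhibition of depolarization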
TRPC4 agonist: activators of mouse TRPC4 channel; Q9QUQ5; HEK293 TRPC4beta/mu-opioid, Fluo4 calcium fluorescence; active compounds read high; B-score at 10 µM; hit rate 0.49% among 310,000;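 active = B-score above 5 SD of library B-scores, and initial fluorescence ratio not above library mean plus 5 SD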;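 note: positive B-score marks a calcium rise read as TRPC4 activation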
Target sequence (Q9QUQ5 whole entry, looked up): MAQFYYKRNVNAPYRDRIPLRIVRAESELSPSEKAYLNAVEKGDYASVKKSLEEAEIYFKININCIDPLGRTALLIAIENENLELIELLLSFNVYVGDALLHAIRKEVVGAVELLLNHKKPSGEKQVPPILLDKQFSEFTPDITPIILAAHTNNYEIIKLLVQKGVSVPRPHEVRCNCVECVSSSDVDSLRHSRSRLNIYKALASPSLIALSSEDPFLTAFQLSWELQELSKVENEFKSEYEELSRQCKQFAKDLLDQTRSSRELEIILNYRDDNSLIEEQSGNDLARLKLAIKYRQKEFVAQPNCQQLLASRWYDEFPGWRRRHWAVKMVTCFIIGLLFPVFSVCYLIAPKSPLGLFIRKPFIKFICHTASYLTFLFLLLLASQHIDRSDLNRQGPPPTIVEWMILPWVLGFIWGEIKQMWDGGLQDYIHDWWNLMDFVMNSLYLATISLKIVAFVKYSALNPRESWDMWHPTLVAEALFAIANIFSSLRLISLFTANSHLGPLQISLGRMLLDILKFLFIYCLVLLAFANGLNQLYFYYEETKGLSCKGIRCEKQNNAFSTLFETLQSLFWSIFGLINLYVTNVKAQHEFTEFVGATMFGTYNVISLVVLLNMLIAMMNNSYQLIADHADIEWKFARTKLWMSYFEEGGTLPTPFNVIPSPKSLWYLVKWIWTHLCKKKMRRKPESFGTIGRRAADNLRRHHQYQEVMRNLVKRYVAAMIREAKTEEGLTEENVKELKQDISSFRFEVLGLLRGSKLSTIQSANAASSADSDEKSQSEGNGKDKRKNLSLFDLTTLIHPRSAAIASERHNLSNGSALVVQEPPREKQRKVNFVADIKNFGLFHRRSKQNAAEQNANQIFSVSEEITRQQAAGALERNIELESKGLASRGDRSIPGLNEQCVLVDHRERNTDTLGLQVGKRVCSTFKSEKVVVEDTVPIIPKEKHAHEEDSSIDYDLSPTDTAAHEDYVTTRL
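Assay system: HEK293 cells stably co-expressing mouse TRPC4beta and mu-opioid receptor / Timing: Fluo4 dye loading 45 min at room temperature, 110 s recording / Signal: Fluo4 calcium-sensitive dye fluorescence, kinetic, 1 Hz baseline / Read-out: integrated baseline-normalised fluorescence ratio, converted to per-well B score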
TRPC4 potent: allosterically enhances the mouse TRPC4 cation channel; hit rate 0.42% among 310,000; B-score at 10 µM; HEK293 TRPC4beta/mu-opioid, DAMGO EC20, Fluo-4 Ca2+ flux; active compounds read high;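 active = B-score of calcium response area above 5 SD of library B-scores, with initial fluorescence ratio within 5 SD of library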;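 note: B-score of integrated fluorescence ratio over time as area under calcium response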
TRPC6 activator: activators of mouse TRPC6 channel; Q61143; HEK293-TRPC6 membrane potential dye fluorescence; active compounds read high; B-score at 10 µM; hit rate 0.13% among 310,000; AID 2550;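 active = B-score of the integrated fluorescence ratio above library mean plus 3 SD, and starting fluorescence ratio within library mean plus 5 SD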;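 note: higher score means more depolarization so channel activation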
TRPC4 inh: TRPC4 (mouse) channel inhibition | hit rate 0.39% among 300,000 | AID 2247 | HEK293 TRPC4beta/mu-opioid, DAMGO-evoked Fluo4 calcium flux; active compounds read low | B-score at 10 µM | Q9QUQ5;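 active = B-score over 3 SD under the library average, no early fluorescence shift, positive overall ratio signal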
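Assay system: Stable TRPC4beta/mu-opioid receptor HEK293 cells | Reagent: DAMGO in two steps, submaximal then maximal | Compound dosing: Single concentration per test compound | Signal: Fluo4 Ca2+ flux fluorescence | Evaluation: Per-well B score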
TRPC4 spec 2: second selectivity test of TRPC6 inhibitors: effect on mouse TRPC4; shares compounds with TRPC6 inh; HEK293 TRPC4/MOR, membrane potential dye fluorescence; channel activated by saturating DAMGO dose; inhibition, % at 10 µM; hit rate 42% among 920; AID 2776;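 active = compounds whose fluorescence signal differed from control wells by over 3 SD, either direction, in both duplicate plates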
TRPC4 spec: selectivity of TRPC6 inhibitors: effect on mouse TRPC4; shares compounds with TRPC6 inh; HEK293 TRPC4/mu-opioid, membrane potential fluorescence; activity change, negative = inhibition, % at 10 µM; hit rate 61% among 920; AID 2777;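 active = rise or fall in signal beyond 3 SD of buffer-only wells in both replicate plates, either sign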;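 note: integrated kinetic ratio of fluorescence range over baseline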
HEK293 MPD ctr 2-1: second counter-screen for TRPC6 inhibitors: parental HEK293 cells; shares compounds with TRPC6 inh; signal change vs control, % at 10 µM; parental HEK293 membrane potential dye fluorescence; maximal acetylcholine challenge after compound addition; hit rate 31% among 920; AID 2779;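 active = membrane potential signal moving either way by over 3 SD of the maximum-effect control, in both duplicate plates, meaning non-specific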
HEK293 MPD ctr-1: counter-screen for TRPC6 inhibitors: effect in parental HEK293 cells; shares compounds with TRPC6 inh; parental HEK293 membrane potential dye fluorescence; membrane potential signal change, % at 10 µM; hit rate 60% among 920; AID 2780;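 active = membrane potential signal shifting up or down by more than 3 SD of buffer-only wells, on both duplicate plates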
HEK293 MPD ctr-2: parental HEK293 nonspecific activity of TRPC6 modulators. AID 488924. membrane potential dye fluorescence. hit rate 51% among 2,400. membrane potential signal change, % at 10 µM. shares compounds with TRPC6 inh;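 active = membrane potential signal moves up or down beyond 5 SD from buffer-only wells, on both duplicate plates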
HEK293 MPD ctr 2-2: second counter-screen for TRPC6 modulators: effect in parental HEK293 cells; shares compounds with TRPC6 inh; hit rate 14% among 2,400; inhibition, % at 10 µM; membrane potential dye fluorescence; after compound, maximal acetylcholine stimulation; AID 488926;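 active = membrane potential signal drops by more than 5 SD from the mean control signal, in both duplicate plates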;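 note: plate controls were acetylcholine ECmax control wells for no effect and buffer only wells for full effect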
TRPC4 ctr mod: selectivity of TRPC6 modulators against mouse TRPC4. shares compounds with TRPC6 inh. HEK293 TRPC4/mu-opioid, membrane potential fluorescence. percent change from control (negative = decrease, positive = increase), % at 10 µM. hit rate 69% among 2,400. AID 488927;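 active = membrane potential signal moved up or down beyond 5 SD of buffer control wells, in both duplicate plates, actives on both sides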;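 note: plate controls were assay buffer wells for no effect and DAMGO maximal-effect wells for full effect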
TRPC4 ctr inh 2: second check of whether TRPC6 modulators also affect mouse TRPC4; HEK293 TRPC4/mu-opioid, membrane potential dye fluorescence; stimulated with maximal-effect DAMGO; shares compounds with TRPC6 inh; AID 488928; inhibition, % at 10 µM; hit rate 55% among 2,400;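 active = drop in membrane potential signal beyond 5 SD of the control wells in both duplicate plates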;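 note: TRPC4 counter screen for TRPC6 hits run under conditions tuned for TRPC6 not TRPC4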
TRPC6 inh conf: mouse TRPC6 inhibitor confirmation; shares compounds with TRPC6 inh; hit rate 43% among 3,300; HEK293-TRPC6, membrane potential dye, ACh-evoked depolarization; inhibition, % at 10 µM;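 active = fluorescence ratio falls more than 5 SD below the full-stimulation control mean, in both duplicate runs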;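 note: integrated fluorescence ratio of peak minus minimum over baseline after agonist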
TRPC6 act conf: confirmation of mouse TRPC6 activators; shares compounds with TRPC6 inh; HEK293-TRPC6 membrane potential dye fluorescence, FDSS; activation, % at 10 µM; hit rate 11% among 2,800; AID 488961;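 active = ratio signal rise beyond 5 SD above unstimulated control wells' mean, seen in both duplicate runs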;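 note: plate controls were buffer EC0 wells for no effect and acetylcholine ECmax response for full effect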
Active calls of the source: *; i = inactive; x = not tested or not shown; ! = not confirmed by another sample. Sampled rows, rich in hits. Any-hit rate of the full collection: about 2.3%.

SMILES | TRPC6 inh | TRPC4 agonist | TRPC4 potent | TRPC6 activator | TRPC4 inh | HEK293 MPD ctr-2 | HEK293 MPD ctr 2-2 | TRPC4 ctr mod | TRPC4 ctr inh 2 | TRPC6 inh conf | TRPC6 act conf | others
CCOc1ccccc1NC(=O)NC(=O)N(C)S(=O)(=O)c1ccc(C)cc1 | i | i | i | i | i | x | x | x | x | x | x
COc1cc(OC)c(OC)cc1/C=N/Nc1nc2ccccc2[nH]1 | -5.2* | i | i | i | i | i | i | -11%* | i | i | i
Brc1ccc(Oc2ncc(CN3CCN(c4ccccc4)CC3)s2)cc1 | -5.4* | i | i | i | i | i | i | i | i | i | i
NCC(O)(c1ccc(Cl)cc1)c1ccc(Cl)cc1 | -6.3* | i | i | i | i | i | i | i | 40%* | i | i
N#Cc1cc2c(=O)n3ccccc3nc2n(CCCN2CCOCC2)c1=O | -12* | i | i | i | i | -285%* | 85%* | -48%* | 49%* | 56%* | i
CCOc1c(Cl)cc(CNC(C)(C)CC(C)(C)C)cc1OC | -5.1* | i | i | i | i | 176%* | 86%* | 36%* | 75%* | 63%* | x
CCc1noc(C)c1C(=O)Nc1ccccc1N1CCOCC1 | i | i | i | i | i | x | x | x | x | x | x
Cc1cccc(Nc2c(-c3ccc(O)cc3)nc3ncccn23)c1 | -5.2* | i | i | i | i | -55%* | i | -13%* | 56%* | i | i
O=c1cc(-c2ccc(Cl)c(Cl)c2)[nH][nH]1 | -5.1* | i | i | i | i | i | i | i | i | i | i
COc1ccc(NC(=O)Cn2ncn3nc(-c4ccc(OC)cc4)cc3c2=O)cc1 | i | i | i | i | i | x | x | x | x | x | x
CCc1nnc(NC(=O)CSc2nc(N)c(NC(=O)c3ccc(OC)cc3)c(=O)[nH]2)s1 | i | i | i | i | i | x | x | x | x | x | x
COc1ccc(S(=O)(=O)N2C(=O)/C(=C3\SC(N)=NC3=O)c3ccccc32)cc1 | i | i | i | i | i | x | x | x | x | x | x
COc1ccc(-c2[nH]c3ccccc3c2SCCN)cc1 | -8.7* | i | i | i | i | x | x | x | x | 74%* | i | TRPC4 spec 2=45%*;TRPC4 spec=-16%*;HEK293 MPD ctr 2-1=i;HEK293 MPD ctr-1=-262%*
COC(=O)/C=C1\SC(=NC(=O)c2ccc(C)cc2)NC1=O | i | i | i | i | i | x | x | x | x | x | x
COc1ccc(Cl)cc1NC(=O)CNC(c1ccccc1)c1ccccc1 | i | i | i | i | i | x | x | x | x | x | x
C=CCNc1nc(NCc2ccccc2)c(C#N)c2c1CN(C)CC2 | -6.5* | i | i | i | i | -75%* | i | -21%* | 46%* | i | i
Nc1c2ccccc2nc2ccccc12 | -10* | i | i | i | i | x | x | x | x | 66%*! | i | TRPC4 spec 2=43%*;TRPC4 spec=-37%*;HEK293 MPD ctr 2-1=32%*;HEK293 MPD ctr-1=-420%*
CCCCN(C)C(=O)CSc1nc(NCc2ccc(OC)cc2)c2ccccc2n1 | -9.7* | i | i | i | i | x | x | x | x | i | i | TRPC4 spec 2=68%*;TRPC4 spec=4.6%*;HEK293 MPD ctr 2-1=i;HEK293 MPD ctr-1=6.4%*
COc1cc2nc(N3CCNCC3)nc(N)c2cc1OC | -11* | i | i | i | i | -246%* | 92%* | -38%* | 53%* | 64%* | i
Cc1ccccc1C(=O)Nc1cccc(NC(=S)NC(=O)c2cccs2)c1 | i | i | i | i | i | x | x | x | x | x | x
CCc1nc(SCc2ccc(OCC(C)C)cc2)n[nH]1 | i | i | i | i | i | x | x | x | x | x | x
Cc1ccn2c(=O)c(C(=O)NCCCN3CCCCC3C)c(O)nc2c1 (stereo not drawn) | -5.3* | i | i | i | i | -274%* | 70%* | -44%* | 56%* | 76%* | i
O=C(CSc1nnc(CNC(=O)c2cccs2)o1)Nc1ccc(F)cc1F | i | i | i | i | i | x | x | x | x | x | x
CCn1cc(Cl)c(C(=O)Nc2nc3ccccc3n2CCN2CCCCC2)n1 | -8.7* | i | i | i | i | -270%* | 74%* | -42%* | 66%* | 60%* | i
COC(C/C=C\C(=O)[C@@H](C)OCc1ccccc1)OC | i | i | i | i | i | x | x | x | x | x | x
CCCCn1c(CN2CCN(c3cccc(Cl)c3)CC2)nc2c1c(=O)n(C)c(=O)n2C | i | i | i | i | i | x | x | x | x | x | x
N=c1c(C(=O)NCC2CCCO2)cc2c(=O)n3ccccc3nc2n1C1CCCCC1 (stereo not drawn) | -5.4* | i | i | i | i | -100%* | i | -24%* | i | i | i
O=C(COc1ccc2c3c(c(=O)oc2c1)CCCC3)N[C@@H](Cc1ccccc1)C(=O)O | i | i | i | i | i | x | x | x | x | x | x
CCCCn1c(-c2ccc([N+](=O)[O-])cc2)n[nH]c1=S | -15* | i | i | i | i | x | x | x | x | 85%* | i | TRPC4 spec 2=i;TRPC4 spec=i;HEK293 MPD ctr 2-1=-18%*;HEK293 MPD ctr-1=i
